The values that follow come from ChEMBL document CHEMBL5543089, “Discovery of a novel, highly potent EZH2 PROTAC degrader for targeting non-canonical oncogenic functions of EZH2” (Eur J Med Chem, 2024).

One data set relates to RS4-11. The experiment in a line: Anti-proliferative activity against human RS4-11 cells assessed as cell viability measured after 5 days incubation by CCK-8 assay. It is filed as functional, cell-based. The conditions noted are these: RS4-11, 120 h. Put shortly:
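Cells plated at 3,000–10,000 per well and exposed to serial dilutions for 5 days at 37 °C. CCK-8 (1x) was added for 2–4 h, with absorbance read at 450 nm against a 690 nm reference. IC50 was taken from curve fits. Leukemia lines were grown in RPMI-1640, K562 in IMDM and MDA-MB-468 in DMEM, all with 10 % FBS. Values are means ± SD of two biological experiments (three for BT549 and MDA-MB-468).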
(Tetrazolium assays rely on reduction of a dye to a coloured formazan, in cell work by metabolically active cells.)

Data set [1] deals with Histone-lysine N-methyltransferase, H3 lysine-79 specific (Homo sapiens) (UniProt Q8TEK3). The experiment in a line: Inhibition of human DOT1L assessed as methyltransferase at 10 uM by radioisotope based MT HotSpot assay relative to control. Put shortly:
(§1)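 Radioisotope-based methyltransferase assay (MT HotSpot) run by a contract lab. Compound was tested at 10 μM against a panel of 20 methyltransferases, in duplicate. Values are means ± SD of two replicates.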

In data set [2] the target is PRMT5/MEP50 complex (Homo sapiens) (UniProt O14744+Q9BQA1). The data set can be described thus: Inhibition of human PRMT5/MEP50 assessed as methyltransferase activity using Histone H2A as substrate at 10 uM by radioisotope based MT HotSpot assay relative to control. Format: protein-complex assay. The procedure, abridged: as §1
Data set [3] has as its target Histone-lysine N-methyltransferase NSD2 (Homo sapiens) (UniProt O96028). The experiment in a line: Inhibition of human NSD2 assessed as methyltransferase activity using Nucleosomes as substrate at 10 uM by radioisotope based MT HotSpot assay relative to control. The procedure, abridged:
as §1

Data set [4] addresses T1, von Hippel-Lindau disease tumor suppressor/Histone-lysine N-methyltransferase EZH2 (Homo sapiens, UniProt Q15910+P40337). The experiment in a line: PROTAC activity at VHL/EZH2 degradation in MLLr AML cell line human EOL1 cells assessed as protein degradation at 0.5 uM measured after 24 hrs in presence of 5 uM EPZ-6438 by Western blot analysis. Format: cell-based. The procedure, abridged: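 EOL-1 cells were pre-treated for 2 h with MLN4924 (0.05 μM), EPZ-6438 (5 μM) or VHL-1 (5 μM), then given 0.5 μM degrader for 24 h. EZH2 was assessed by Western blot against β-actin. Blots are representative of two biological experiments.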
(In western blotting, separated proteins are transferred to a membrane and probed.)

Data set [5] concerns the target Protein arginine N-methyltransferase 7 (Homo sapiens) (UniProt Q9NVM4). The data set can be described thus: Inhibition of human PRMT7 assessed as methyltransferase activity using GST-GAR as substrate at 10 uM by radioisotope based MT HotSpot assay relative to control. The procedure, abridged: as §1
In data set [6] the target is Histone-arginine methyltransferase CARM1 (Homo sapiens) (UniProt Q86X55). The experiment in a line: Inhibition of human PRMT4 assessed as methyltransferase activity using Histone H3 as substrate at 10 uM by radioisotope based MT HotSpot assay relative to control. The procedure, abridged:
as §1

Data set [7] addresses Histone-lysine N-methyltransferase EHMT2 (Homo sapiens) (UniProt Q96KQ7). The experiment in a line: Inhibition of human G9a assessed as methyltransferase activity using Histone H3 as substrate at 10 uM by radioisotope based MT HotSpot assay relative to control. Put shortly:
as §1

Data set [8] is described as follows: Toxicity in mouse at 50 mg/kg, ip measured after 4 hrs. The conditions noted are these: in vivo. Format: organism-based.
Data set [9] deals with T1, von Hippel-Lindau disease tumor suppressor/Histone-lysine N-methyltransferase EZH2. The experiment in a line: PROTAC activity at VHL/EZH2 degradation in hMLLr AML cell line EOL1 cells assessed as protein degradation at 1 uM measured after 24 hrs by Western blot analysis. It is filed as cell-based. The procedure, abridged:
(§2)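 Cells were seeded at 0.5–2 million per well and treated for 24 h, or for the stated times at 300 nM in the time course. Lysis was in RIPA with protease inhibitors; ~10 μg protein was run on SDS-PAGE and blotted to PVDF. Detection used fluorescent immunoblotting for EZH2, EED and SUZ12, with β-actin as loading control. Blots are representative of two biological experiments.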

The target in data set [10] is Histone-lysine N-methyltransferase EHMT1 (Homo sapiens) (UniProt Q9H9B1). The data set can be described thus: Inhibition of human GLP assessed as methyltransferase activity using Histone H3 as substrate at 10 uM by radioisotope based MT HotSpot assay relative to control.
Data set [11] concerns the target T1, von Hippel-Lindau disease tumor suppressor/Histone-lysine N-methyltransferase EZH2. The experiment in a line: PROTAC activity at VHL/EZH2 degradation in MLLr AML cell line human EOL1 cells assessed as protein degradation at 0.1 uM measured after 24 hrs by Western blot analysis. Format: cell-based. The procedure, abridged:
as §2

Data set [12] shares this target. The experiment in a line: PROTAC activity at VHL/EZH2 degradation in human BT-549 cells assessed as protein degradation at 0.1 to 3 uM measured after 48 hrs by Western blot analysis. It is filed as cell-based. To be noted: dose 0.1-3 µM. The procedure, abridged: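 BT549 (RPMI-1640) and MDA-MB-468 (DMEM) cells were treated for 48 h. RIPA lysates (~10 μg) were immunoblotted for EZH2 with β-actin as loading control. Blots are representative of three biological experiments.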

Data set [13] deals with von Hippel-Lindau disease tumor suppressor/Polycomb protein SUZ12 (Homo sapiens) (UniProt Q15022+P40337). The data set can be described thus: PROTAC activity at VHL/SUZ12 degradation in MLLr AML cell line human EOL1 cells assessed as protein degradation at 1 to 1000 nM […] measured after 1 to 24 hrs by Western blot analysis. Format: cell-based. To be noted: dose 1-1000 nM, time 1-24 hrs. The procedure, abridged: as §2

For data set [14], the target named is T1, von Hippel-Lindau disease tumor suppressor/Histone-lysine N-methyltransferase EZH2. The data set can be described thus: PROTAC activity at VHL/EZH2 degradation in human RS4-11 cells assessed as protein degradation at 0.1 uM measured after 24 hrs by Western blot analysis. Format: cell-based. The procedure, abridged:
as §2

In data set [15] the target is Histone-lysine N-methyltransferase NSD3 (Homo sapiens) (UniProt Q9BZ95). The experiment in a line: Inhibition of human NSD3 assessed as methyltransferase activity using Nucleosomes as substrate at 10 uM by radioisotope based MT HotSpot assay relative to control. Put shortly:
as §1

The target of data set [16] is N-lysine methyltransferase KMT5A (Homo sapiens) (UniProt Q9NQR1). The experiment in a line: Inhibition of human SET8 assessed as methyltransferase activity using Nucleosomes as substrate at 10 uM by radioisotope based MT HotSpot assay relative to control. Put shortly: as §1
N-lysine methyltransferase KMT5A (Homo sapiens), sequence (Q9NQR1 whole entry): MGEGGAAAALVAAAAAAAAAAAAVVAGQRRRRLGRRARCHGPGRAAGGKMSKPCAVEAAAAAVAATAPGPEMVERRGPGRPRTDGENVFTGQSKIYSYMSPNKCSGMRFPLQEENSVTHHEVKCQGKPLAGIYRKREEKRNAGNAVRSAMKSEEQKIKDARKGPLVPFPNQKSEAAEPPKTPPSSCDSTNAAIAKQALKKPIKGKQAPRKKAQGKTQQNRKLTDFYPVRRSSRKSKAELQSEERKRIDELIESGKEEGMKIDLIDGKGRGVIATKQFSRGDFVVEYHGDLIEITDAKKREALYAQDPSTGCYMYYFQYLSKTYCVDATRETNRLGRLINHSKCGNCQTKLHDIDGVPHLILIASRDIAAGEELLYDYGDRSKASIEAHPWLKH
The target in data set [17] is Protein arginine N-methyltransferase 3 (Homo sapiens) (UniProt O60678). The data set can be described thus: Inhibition of human PRMT3 assessed as methyltransferase activity using Histone H3 as substrate at 10 uM by radioisotope based MT HotSpot assay relative to control. Put shortly:
as §1

The nature of data set [18]: Cmax in mouse at 50 mg/kg, ip measured after 4 hrs. To be noted: in vivo. It is filed as ADME, organism-based.
Data set [19] deals with T1, von Hippel-Lindau disease tumor suppressor/Histone-lysine N-methyltransferase EZH2. The experiment in a line: PROTAC activity at VHL/EZH2 degradation in MLLr AML cell line human EOL1 cells assessed as protein degradation at 0.3 uM measured after 24 hrs by Western blot analysis. Format: cell-based. The procedure, abridged:
as §2

For data set [20] the target is unchanged. The data set can be described thus: PROTAC activity at VHL/EZH2 degradation in hMLLr AML cell line EOL1 cells assessed as protein degradation at 0.1 uM measured after 24 hrs by Western blot analysis. It is filed as cell-based. The procedure, abridged: as §2
For data set [21], the target named is Histone-lysine N-methyltransferase SETD2 (Homo sapiens) (UniProt Q9BYW2). The data set can be described thus: Inhibition of human SETD2 assessed as methyltransferase activity using Oligo Nucleosomes as substrate at 10 uM by radioisotope based MT HotSpot assay relative to control. The procedure, abridged:
as §1

Data set [22] addresses Histone-lysine N-methyltransferase 2A (Homo sapiens) (UniProt Q03164). The experiment in a line: Inhibition of human MLL1 assessed as methyltransferase activity using Nucleosomes as substrate at 10 uM by radioisotope based MT HotSpot assay relative to control. The procedure, abridged: as §1

Active and inactive are the calls of the source. The calls are words filed in the database; no cut-off is given here.

T1 sequence (P40337 whole entry, looked up): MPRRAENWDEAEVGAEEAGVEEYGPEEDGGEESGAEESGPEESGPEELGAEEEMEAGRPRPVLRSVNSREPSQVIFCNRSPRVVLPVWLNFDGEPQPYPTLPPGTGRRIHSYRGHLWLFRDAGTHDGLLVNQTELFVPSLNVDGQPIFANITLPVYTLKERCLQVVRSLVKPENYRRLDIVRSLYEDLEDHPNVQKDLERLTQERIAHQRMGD
T1 sequence (Q15910 whole entry, looked up): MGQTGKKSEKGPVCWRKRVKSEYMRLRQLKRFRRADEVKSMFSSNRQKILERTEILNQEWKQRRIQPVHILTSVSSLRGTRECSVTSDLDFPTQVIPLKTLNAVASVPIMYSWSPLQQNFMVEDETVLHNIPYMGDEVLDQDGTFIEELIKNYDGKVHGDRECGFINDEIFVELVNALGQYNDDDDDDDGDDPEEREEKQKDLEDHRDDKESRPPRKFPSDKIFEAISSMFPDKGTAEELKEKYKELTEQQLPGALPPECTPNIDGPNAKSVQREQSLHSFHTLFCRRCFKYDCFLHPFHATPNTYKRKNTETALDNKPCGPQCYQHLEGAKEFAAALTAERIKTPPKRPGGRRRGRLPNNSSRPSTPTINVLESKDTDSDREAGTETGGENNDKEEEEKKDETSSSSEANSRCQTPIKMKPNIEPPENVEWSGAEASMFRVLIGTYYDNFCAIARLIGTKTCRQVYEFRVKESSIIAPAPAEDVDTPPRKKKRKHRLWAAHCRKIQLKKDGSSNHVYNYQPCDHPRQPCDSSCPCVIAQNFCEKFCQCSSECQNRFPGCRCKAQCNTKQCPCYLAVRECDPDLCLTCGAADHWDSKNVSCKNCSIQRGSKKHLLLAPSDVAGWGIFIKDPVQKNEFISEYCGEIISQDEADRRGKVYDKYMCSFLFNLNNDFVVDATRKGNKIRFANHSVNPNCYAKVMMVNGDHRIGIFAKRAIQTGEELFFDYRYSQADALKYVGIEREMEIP
Histone-lysine N-methyltransferase EHMT2 (Homo sapiens), sequence (Q96KQ7 whole entry): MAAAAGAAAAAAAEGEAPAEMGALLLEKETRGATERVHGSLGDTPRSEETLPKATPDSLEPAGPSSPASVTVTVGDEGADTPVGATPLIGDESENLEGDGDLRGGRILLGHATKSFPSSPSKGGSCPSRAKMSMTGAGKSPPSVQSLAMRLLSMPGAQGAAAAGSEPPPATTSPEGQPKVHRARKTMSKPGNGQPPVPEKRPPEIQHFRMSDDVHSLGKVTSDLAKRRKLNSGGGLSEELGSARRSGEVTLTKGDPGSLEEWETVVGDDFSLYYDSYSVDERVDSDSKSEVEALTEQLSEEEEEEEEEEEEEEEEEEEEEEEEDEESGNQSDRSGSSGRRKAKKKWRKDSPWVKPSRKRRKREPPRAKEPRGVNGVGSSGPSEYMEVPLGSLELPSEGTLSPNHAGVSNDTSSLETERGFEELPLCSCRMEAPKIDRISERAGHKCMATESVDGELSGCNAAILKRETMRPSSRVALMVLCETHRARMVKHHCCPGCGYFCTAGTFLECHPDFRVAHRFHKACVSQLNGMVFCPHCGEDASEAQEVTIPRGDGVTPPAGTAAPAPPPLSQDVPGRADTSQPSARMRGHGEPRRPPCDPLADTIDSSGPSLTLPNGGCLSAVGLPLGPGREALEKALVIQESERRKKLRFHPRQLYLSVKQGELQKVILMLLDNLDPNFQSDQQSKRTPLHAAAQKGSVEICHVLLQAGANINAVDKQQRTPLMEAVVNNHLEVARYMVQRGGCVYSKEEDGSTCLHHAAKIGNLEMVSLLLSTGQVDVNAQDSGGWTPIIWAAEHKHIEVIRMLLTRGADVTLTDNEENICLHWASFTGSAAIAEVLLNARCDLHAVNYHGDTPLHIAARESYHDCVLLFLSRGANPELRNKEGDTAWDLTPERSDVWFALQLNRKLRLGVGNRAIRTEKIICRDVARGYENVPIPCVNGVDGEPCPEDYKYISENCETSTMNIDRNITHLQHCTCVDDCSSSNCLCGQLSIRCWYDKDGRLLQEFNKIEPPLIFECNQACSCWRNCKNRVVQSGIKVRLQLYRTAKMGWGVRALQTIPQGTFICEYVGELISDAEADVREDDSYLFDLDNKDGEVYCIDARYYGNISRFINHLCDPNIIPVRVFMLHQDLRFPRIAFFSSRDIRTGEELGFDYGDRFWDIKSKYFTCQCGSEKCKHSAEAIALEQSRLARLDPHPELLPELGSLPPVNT
Protein arginine N-methyltransferase 3 (Homo sapiens), sequence (O60678 2-531 limits assumed): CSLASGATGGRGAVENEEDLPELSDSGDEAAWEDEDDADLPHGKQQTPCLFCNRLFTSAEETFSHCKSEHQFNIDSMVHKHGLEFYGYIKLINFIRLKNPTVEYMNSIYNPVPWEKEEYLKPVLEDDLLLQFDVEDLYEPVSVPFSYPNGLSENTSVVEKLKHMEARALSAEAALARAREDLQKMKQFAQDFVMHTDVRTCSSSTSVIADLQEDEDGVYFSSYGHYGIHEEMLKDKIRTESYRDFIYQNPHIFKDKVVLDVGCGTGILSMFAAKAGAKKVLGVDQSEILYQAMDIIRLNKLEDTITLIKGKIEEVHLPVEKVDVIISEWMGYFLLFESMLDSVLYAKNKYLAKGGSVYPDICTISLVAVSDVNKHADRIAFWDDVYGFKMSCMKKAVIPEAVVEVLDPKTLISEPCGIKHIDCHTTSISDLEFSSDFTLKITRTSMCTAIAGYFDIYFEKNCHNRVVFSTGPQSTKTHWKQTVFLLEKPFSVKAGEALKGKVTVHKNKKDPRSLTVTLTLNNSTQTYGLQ
Histone-lysine N-methyltransferase NSD3 (Homo sapiens), sequence (Q9BZ95 whole entry): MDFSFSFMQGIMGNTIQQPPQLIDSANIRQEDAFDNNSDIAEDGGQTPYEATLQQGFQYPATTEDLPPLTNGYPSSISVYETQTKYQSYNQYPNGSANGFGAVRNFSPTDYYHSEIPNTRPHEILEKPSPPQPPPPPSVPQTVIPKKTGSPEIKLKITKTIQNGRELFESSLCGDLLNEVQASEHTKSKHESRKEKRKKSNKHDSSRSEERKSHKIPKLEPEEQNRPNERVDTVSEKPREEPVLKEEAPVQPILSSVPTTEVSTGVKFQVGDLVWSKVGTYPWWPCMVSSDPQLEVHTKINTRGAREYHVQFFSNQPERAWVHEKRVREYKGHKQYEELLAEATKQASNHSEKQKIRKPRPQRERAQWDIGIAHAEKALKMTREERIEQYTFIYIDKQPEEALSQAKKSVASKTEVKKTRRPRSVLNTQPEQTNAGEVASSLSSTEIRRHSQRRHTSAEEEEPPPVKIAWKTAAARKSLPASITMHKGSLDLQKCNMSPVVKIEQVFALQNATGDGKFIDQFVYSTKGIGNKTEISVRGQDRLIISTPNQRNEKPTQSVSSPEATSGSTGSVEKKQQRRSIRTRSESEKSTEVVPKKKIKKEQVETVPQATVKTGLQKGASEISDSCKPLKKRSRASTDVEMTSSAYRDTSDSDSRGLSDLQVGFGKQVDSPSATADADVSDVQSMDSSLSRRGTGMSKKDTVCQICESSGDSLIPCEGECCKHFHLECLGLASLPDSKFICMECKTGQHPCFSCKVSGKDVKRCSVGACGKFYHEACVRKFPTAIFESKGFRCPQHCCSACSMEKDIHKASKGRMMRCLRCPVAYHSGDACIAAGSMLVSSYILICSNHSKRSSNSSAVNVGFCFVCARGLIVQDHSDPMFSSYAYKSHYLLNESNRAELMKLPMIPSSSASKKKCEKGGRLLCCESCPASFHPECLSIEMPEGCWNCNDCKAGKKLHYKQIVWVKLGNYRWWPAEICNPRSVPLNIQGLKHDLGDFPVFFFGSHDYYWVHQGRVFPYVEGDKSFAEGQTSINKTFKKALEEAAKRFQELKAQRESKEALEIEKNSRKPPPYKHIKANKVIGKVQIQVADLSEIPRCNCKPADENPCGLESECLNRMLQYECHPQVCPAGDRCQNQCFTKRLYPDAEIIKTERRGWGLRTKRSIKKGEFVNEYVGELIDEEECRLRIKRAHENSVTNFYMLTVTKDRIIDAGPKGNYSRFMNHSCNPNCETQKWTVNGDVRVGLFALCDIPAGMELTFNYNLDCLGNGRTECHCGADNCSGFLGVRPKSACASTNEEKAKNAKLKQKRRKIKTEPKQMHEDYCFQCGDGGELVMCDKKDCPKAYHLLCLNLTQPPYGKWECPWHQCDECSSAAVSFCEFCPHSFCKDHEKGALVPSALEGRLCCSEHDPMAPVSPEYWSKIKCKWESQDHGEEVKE

The IC50 is the point on the concentration scale where inhibition reaches its midpoint. As usually defined, the inhibition is the share of the control response that was lost under treatment. The term Cmax denotes the maximum level reached in the sampled fluid or tissue. For `CCN(c1cc(-c2ccc(CN3CCN(CCC(=O)NCCCCCCCCCCC(=O)N[C@H](C(=O)N4C[C@H](O)C[C@H]4C(=O)NCc4ccc(-c5scnc5C)cc4)C(C)(C)C)CC3)cc2)cc(C(=O)NCc2c(C)cc(C)[nH]c2=O)c1C)C1CCOCC1`, in the data set on RS4-11, the IC50 was determined as 410 nM. In addition, the inhibition in data set [1], in data set [2], in [3], in [5], in [6] and in data set [7] was below 50% throughout. For the same molecule, the inhibition in [10], in data set [15], in [16], in data set [17], in data set [21] and in data set [22] was below 50% each time. The outcome in [4] was inactive. Moreover, the Activity result in [8] is “Non-Toxic”; in data set [9], 100%; in data set [11], 100%; in data set [19], 100%; in data set [20] it was 100%. Further, the result in [12], in data set [13] and in data set [14] was Active. Also, the Cmax in data set [18] came out at 3.9 µM.
